Source: ChEMBL document CHEMBL2163245 (J Med Chem, 2012)
Active and inactive are the calls of the source. The calls are words filed in the database; no cut-off is given here.

Columns and labels:
[1] = Selectivity ratio of IC50 for KCNQ1 to KCNQ2
[2] = target: T1, Potassium voltage-gated channel subfamily KQT member 2 (Homo sapiens, UniProt O43526); test: Antagonist activity at KCNQ2 expressed in CHO cells incubated for 3 mins by automated patch clamp assay; assay type: functional, cell-based
[3] = target: T1, Potassium voltage-gated channel subfamily KQT member 2; test: Agonist activity at KCNQ2 expressed in CHO cells at 30 uM incubated for 3 mins by automated patch clamp assay; assay type: functional, cell-based
Summary of the method: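 Ionworks Quattro population patch clamp on CHO cells stably expressing KCNQ2, 7,000 cells/well in extracellular solution (mM: 137 NaCl, 4 KCl, 1 MgCl2, 1.8 CaCl2, 10 HEPES, 10 glucose, pH 7.4), amphotericin B (50 μg/ml) perforation. Held -90 mV, 2,000 ms step to -10 mV; steady-state current at pulse end before and 3 min after compound; % change versus pre-compound current. Cells >100 pA and seal >30 MΩ only.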

Plasma = test: Fraction unbound in rat plasma; assay type: ADME, cell-free
Brain = test: Fraction unbound in rat brain homogenate; assay type: ADME, tissue-based
[4] = Drug uptake in Sprague-Dawley rat brain at 10 mg/kg, ip after 1 hr by LC/MS analysis; assay type: ADME, organism-based; design: dose 10 mg/kg, route intraperitoneal; details: read-out: Drug uptake
Summary of the method: (§1)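 Male Sprague-Dawley rats (250 g) dosed 10 mg/kg i.p., formulated 3 mg/mL in 10% Tween 80/sterile water. Blood (cardiac puncture) and brain taken at 1 h. Brain washed in cold PBS, frozen, homogenized 1:3 (w/w) in 70:30 isopropanol:water. Plasma and homogenate precipitated with acetonitrile containing carbamazepine internal standard, diluted 1:1 with water, quantified by ESI LC/MS/MS using MRM in positive mode.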

[5] = Plasma concentration in Sprague-Dawley rat at 10 mg/kg, ip after 1 hr by LC.MS analysis; assay type: ADME, organism-based; design: dose 10 mg/kg, route intraperitoneal; summary of the method: as §1
[6] = target: Voltage-gated inwardly rectifying potassium channel KCNH2 (Homo sapiens, UniProt Q12809); test: Inhibition of human ERG
[7] = Inhibition of KATP
[8] = Inhibition of N-type calcium channel at 10 uM
[9] = Inhibition of L-type calcium channel at 10 uM
[10] = target: Melatonin receptor type 1A (Homo sapiens) (UniProt P48039); test: Inhibition of human MT1 at 10 uM
[11] = target: T2, Potassium voltage-gated channel subfamily KQT member 4 (Homo sapiens, UniProt P56696); test: Antagonist activity at KCNQ4 expressed in CHO cells incubated for 3 mins by automated patch clamp assay; assay type: functional, cell-based
T2 sequence (P56696 whole entry): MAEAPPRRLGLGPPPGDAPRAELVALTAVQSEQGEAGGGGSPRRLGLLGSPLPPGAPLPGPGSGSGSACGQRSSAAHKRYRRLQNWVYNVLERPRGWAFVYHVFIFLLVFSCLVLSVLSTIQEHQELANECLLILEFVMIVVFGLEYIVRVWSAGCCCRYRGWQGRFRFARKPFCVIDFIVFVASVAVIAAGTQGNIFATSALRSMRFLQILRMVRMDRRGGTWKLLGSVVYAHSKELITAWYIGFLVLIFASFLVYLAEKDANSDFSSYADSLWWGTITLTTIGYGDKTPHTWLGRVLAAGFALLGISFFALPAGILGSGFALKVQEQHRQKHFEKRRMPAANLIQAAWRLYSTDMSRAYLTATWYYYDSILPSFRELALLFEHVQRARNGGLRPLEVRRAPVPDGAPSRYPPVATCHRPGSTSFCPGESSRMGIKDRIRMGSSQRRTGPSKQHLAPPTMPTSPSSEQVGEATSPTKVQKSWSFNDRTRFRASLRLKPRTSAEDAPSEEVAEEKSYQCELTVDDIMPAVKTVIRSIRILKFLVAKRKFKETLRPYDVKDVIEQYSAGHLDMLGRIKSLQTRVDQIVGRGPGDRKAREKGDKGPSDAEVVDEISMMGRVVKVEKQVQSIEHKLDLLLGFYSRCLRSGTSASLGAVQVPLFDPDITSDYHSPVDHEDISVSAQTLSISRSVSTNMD
Summary of the method: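 Population patch clamp on CHO cells stably expressing KCNQ4, freshly dislodged at 7,000 cells/well in extracellular solution (mM: 137 NaCl, 4 KCl, 1 MgCl2, 1.8 CaCl2, 10 HEPES, 10 glucose, pH 7.4). Cells were perforated with 50 μg/ml amphotericin B, held at -70 mV, and stepped to +40 mV. Current was measured at +40 mV before and after 3 min compound exposure and expressed as percent change in the same well.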

[12] = target: Voltage-gated potassium channel, KQT; KCNQ2(Kv7.2)/KCNQ3(Kv7.3) (Homo sapiens, UniProt O43525+O43526); test: Antagonist activity at KCNQ2/Q3 expressed in CHO cells incubated for 3 mins by automated patch clamp assay
[13] = target: T3, Potassium voltage-gated channel subfamily KQT member 1 (Homo sapiens, UniProt P51787); test: Antagonist activity at KCNQ1 expressed in CHO cells incubated for 3 mins by automated patch clamp assay
T3 sequence (P51787 whole entry): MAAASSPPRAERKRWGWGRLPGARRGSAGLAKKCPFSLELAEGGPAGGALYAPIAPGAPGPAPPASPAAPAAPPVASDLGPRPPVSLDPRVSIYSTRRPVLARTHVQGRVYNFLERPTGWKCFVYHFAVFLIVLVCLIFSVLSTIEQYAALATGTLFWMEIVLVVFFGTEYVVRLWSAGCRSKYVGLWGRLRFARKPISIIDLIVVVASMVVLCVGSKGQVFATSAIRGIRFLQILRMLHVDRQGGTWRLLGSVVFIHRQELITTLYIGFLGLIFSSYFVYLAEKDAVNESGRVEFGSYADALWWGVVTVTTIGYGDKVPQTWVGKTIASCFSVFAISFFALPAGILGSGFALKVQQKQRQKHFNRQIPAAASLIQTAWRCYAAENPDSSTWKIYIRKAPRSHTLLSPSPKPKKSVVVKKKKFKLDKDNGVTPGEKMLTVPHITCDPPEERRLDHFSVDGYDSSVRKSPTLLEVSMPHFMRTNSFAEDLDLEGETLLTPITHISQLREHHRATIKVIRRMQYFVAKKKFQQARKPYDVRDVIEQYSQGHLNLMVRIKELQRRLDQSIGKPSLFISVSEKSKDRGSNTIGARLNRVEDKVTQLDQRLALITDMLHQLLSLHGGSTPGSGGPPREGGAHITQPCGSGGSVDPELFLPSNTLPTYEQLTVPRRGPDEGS

[14] = target: Voltage-gated potassium channel, IKs; KCNQ1(Kv7.1)/KCNE1(MinK) (Homo sapiens, UniProt P15382+P51787); test: Antagonist activity at KCNQ1/E1 expressed in CHO cells incubated for 3 mins by automated patch clamp assay
Cytochrome P450 2D6 = Cytochrome P450 2D6 (Homo sapiens, UniProt P10635)
Cytochrome P450 2C9 = Cytochrome P450 2C9 (Homo sapiens, UniProt P11712)
Cytochrome P450 1A2 = target: T4, Cytochrome P450 1A2 (Homo sapiens, UniProt P05177)
T4 sequence (P05177 whole entry): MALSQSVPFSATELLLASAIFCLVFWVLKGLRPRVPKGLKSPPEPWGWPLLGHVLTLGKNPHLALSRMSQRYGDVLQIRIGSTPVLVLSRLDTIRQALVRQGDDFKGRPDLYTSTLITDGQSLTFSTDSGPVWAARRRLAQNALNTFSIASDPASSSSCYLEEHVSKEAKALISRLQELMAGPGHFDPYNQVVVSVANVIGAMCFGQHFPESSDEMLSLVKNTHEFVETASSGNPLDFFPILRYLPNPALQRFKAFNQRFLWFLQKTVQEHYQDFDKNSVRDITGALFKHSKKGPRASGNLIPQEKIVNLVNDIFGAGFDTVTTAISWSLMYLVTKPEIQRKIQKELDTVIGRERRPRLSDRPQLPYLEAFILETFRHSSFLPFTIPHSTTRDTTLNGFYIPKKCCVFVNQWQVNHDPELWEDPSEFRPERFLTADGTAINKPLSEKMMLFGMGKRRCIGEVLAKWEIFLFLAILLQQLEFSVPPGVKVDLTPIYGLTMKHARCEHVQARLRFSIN

T1 sequence (O43526 whole entry): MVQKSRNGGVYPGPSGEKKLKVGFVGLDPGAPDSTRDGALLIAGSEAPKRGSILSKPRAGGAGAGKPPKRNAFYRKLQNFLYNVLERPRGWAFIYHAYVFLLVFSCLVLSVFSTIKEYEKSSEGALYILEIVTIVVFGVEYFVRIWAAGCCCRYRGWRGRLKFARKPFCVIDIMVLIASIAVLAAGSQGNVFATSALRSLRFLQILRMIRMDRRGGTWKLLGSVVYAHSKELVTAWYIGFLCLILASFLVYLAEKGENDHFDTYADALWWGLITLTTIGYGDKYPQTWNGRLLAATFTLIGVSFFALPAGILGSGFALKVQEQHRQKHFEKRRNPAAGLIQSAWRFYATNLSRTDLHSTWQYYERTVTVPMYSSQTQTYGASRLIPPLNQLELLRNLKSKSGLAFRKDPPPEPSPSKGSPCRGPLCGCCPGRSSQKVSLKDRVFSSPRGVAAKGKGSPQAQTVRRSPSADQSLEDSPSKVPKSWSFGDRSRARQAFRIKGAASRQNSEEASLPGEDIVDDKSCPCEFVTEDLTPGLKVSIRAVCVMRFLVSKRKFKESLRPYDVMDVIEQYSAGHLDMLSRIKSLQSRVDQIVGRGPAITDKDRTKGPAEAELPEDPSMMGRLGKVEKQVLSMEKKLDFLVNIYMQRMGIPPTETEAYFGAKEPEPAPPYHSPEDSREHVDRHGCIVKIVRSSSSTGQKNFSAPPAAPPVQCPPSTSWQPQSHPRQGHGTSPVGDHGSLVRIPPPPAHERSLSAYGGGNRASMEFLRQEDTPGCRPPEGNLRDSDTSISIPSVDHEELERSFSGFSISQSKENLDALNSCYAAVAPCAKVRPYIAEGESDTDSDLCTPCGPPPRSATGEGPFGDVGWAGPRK
Chain of Voltage-gated potassium channel, KQT; KCNQ2(Kv7.2)/KCNQ3(Kv7.3) (O43526 whole entry): as above
Chain of Voltage-gated potassium channel, KQT; KCNQ2(Kv7.2)/KCNQ3(Kv7.3) (O43525 whole entry): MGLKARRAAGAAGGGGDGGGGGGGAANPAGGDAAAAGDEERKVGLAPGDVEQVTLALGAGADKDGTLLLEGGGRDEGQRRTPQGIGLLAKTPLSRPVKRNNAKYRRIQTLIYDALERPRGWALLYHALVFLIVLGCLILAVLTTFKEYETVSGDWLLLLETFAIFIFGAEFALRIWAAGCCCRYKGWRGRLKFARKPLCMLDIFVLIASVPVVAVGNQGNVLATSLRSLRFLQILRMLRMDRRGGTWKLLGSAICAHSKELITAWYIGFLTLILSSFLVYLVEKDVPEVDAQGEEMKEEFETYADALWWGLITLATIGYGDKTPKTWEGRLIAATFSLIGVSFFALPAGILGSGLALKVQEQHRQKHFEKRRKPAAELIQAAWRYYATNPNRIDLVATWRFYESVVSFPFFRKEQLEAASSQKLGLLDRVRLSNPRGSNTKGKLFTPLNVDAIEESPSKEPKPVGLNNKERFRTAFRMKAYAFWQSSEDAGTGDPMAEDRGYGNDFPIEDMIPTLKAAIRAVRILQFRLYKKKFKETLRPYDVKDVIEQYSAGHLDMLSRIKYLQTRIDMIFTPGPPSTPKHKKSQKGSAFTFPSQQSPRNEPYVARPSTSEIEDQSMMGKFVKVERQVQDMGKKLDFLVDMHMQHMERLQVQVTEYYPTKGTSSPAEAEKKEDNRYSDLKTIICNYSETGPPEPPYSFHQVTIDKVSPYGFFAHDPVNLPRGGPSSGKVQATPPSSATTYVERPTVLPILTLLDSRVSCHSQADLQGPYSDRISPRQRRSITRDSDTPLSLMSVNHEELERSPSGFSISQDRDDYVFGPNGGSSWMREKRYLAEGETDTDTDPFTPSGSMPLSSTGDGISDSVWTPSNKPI
Chain of Cytochrome P450 2D6 (P10635 whole entry): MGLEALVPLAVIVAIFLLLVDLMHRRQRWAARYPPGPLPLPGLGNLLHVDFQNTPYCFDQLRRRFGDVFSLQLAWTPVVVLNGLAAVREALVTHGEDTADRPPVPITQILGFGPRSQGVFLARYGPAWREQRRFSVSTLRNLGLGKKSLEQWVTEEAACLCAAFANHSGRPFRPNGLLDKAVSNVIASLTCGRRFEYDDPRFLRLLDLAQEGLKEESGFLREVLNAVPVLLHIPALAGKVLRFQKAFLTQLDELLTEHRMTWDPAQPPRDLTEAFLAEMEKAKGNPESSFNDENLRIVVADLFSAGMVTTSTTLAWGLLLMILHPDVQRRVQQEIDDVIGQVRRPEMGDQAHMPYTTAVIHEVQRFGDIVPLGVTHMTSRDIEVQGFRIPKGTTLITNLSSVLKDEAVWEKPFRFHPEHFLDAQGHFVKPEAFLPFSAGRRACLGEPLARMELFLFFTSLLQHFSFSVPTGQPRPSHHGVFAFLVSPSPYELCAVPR
Chain of Cytochrome P450 2C9 (P11712 whole entry): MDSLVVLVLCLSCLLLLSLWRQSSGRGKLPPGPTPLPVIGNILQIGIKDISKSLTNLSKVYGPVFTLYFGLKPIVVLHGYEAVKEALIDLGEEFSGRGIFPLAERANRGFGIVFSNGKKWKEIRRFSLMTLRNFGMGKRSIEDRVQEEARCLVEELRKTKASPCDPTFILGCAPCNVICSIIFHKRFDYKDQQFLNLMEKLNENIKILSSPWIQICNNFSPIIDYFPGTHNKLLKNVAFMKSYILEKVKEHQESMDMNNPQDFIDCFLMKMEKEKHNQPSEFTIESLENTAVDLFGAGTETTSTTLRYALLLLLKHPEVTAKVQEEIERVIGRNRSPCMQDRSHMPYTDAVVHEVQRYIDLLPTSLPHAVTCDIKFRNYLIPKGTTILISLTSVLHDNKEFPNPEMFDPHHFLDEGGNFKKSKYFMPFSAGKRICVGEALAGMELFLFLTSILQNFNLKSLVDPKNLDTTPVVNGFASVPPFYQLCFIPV
Chain of Voltage-gated inwardly rectifying potassium channel KCNH2 (Q12809 whole entry): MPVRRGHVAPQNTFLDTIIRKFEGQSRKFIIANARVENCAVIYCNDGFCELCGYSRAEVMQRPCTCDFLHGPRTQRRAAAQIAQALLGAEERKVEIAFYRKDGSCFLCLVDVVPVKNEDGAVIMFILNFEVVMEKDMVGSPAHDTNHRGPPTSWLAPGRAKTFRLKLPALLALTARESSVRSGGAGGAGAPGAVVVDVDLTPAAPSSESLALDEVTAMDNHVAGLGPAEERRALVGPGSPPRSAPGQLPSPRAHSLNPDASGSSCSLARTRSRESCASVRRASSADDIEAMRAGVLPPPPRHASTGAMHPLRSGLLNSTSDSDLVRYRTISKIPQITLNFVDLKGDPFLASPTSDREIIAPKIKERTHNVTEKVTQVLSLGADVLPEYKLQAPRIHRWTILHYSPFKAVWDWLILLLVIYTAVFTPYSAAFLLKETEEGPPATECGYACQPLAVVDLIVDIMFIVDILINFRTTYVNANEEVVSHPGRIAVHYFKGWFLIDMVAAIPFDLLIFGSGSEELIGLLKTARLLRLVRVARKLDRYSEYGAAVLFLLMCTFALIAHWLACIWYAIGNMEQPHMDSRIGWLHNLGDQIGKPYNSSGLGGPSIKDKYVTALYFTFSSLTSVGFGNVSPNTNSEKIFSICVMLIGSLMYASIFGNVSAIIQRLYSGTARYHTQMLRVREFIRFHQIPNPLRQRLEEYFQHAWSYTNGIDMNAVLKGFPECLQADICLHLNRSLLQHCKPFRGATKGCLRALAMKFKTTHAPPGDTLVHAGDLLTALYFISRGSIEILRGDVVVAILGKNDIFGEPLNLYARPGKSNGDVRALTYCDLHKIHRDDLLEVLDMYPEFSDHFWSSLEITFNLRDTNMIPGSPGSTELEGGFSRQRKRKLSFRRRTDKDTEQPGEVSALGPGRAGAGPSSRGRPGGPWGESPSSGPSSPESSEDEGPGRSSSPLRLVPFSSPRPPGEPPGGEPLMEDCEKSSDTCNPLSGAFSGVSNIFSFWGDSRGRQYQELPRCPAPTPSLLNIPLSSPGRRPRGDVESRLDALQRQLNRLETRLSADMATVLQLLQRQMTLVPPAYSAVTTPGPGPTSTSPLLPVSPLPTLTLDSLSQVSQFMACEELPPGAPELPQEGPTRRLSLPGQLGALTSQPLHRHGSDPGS
Chain of Melatonin receptor type 1A (Homo sapiens) (P48039 whole entry): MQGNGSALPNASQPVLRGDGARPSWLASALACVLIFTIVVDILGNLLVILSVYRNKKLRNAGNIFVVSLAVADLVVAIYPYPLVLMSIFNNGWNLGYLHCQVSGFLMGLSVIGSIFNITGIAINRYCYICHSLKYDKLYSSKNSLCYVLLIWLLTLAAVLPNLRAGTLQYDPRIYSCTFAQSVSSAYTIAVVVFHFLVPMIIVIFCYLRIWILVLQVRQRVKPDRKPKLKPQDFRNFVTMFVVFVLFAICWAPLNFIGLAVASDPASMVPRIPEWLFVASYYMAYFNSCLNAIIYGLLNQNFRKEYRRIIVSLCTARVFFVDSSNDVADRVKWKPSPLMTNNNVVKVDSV

| SMILES | Ratio IC50 [1] | IC50 [2] [nM] | also measured |
| --- | --- | --- | --- |
| CCC(C(=O)Nc1ccccc1N1CCCC1)c1ccccc1F (racemic) | > 40 | 440 | – |
| O=C(Cc1ccccc1F)Nc1ccccc1N1CCCC1 | – | – | inhibition [3]: 26.6% |
| CC[C@H](C(=O)Nc1ccccc1N1CCCCC1)c1ccccc1 | > 40 | – | – |
| CCC(C(=O)Nc1ccccc1N1CCCC1)c1cccc(C(F)(F)F)c1 (racemic) | > 40 | 390 | – |
| CCC(C(=O)Nc1ccccc1N1CCCC1)c1cccc(F)c1 (racemic) | > 40 | 360 | – |
| CCC(C(=O)Nc1ccccc1N1CCCC1)c1cccc(C)c1 (racemic) | > 40 | 330 | – |
| CCC(C(=O)Nc1ccccc1N1CCCC1)c1cccc(Cl)c1 (racemic) | > 40 | 240 | – |
| CC[C@H](C(=O)Nc1ccccc1N1CCCC1)c1ccccc1 | – | 70 | Fu (Plasma): 0.6%; Fu (Brain): 0.3%; concentration at 1 h [4]: 208 ng/g; concentration at 1 h [5]: 116 ng/mL; inhibition (INH) [6]: Not Active; inhibition [7]: inactive; inhibition [8]: inactive; inhibition [9]: inactive; inhibition [10]: 61%; IC50 [11]: 200 nM; IC50 [12]: 120 nM; IC50 [13]: 2920 nM; IC50 [14]: 8120 nM; IC50 (Cytochrome P450 2D6): 19900 nM; IC50 (Cytochrome P450 2C9): 18900 nM; IC50 (Cytochrome P450 1A2): 6100 nM |
| C[C@H](C(=O)Nc1ccccc1N1CCCC1)c1ccccc1 | > 40 | – | – |
| CCC(C(=O)Nc1ccccc1N1CCCC1)c1ccc(F)cc1 (racemic) | > 40 | 130 | – |
| CCC(C(=O)Nc1ccccc1N1CCCC1)c1ccc(Cl)cc1 (racemic) | > 40 | 280 | – |
| CCC(C(=O)Nc1ccccc1N1CCCC1)c1cccc(OC)c1 (racemic) | > 40 | 120 | – |
